Laboratory results reported in ChEMBL document CHEMBL4480400, “Development of an N-Acyl Amino Acid That Selectively Inhibits the Glycine Transporter 2 To Produce Analgesia in a Rat Model of Chronic Pain” (J Med Chem, 2019).
Active and inactive are the calls of the source. No cut-off for these calls is given here.

Key:
[1] = target: Sodium-dependent noradrenaline transporter (Homo sapiens) (UniProt P23975); test: Displacement of [125I] RTI-55 from recombinant human full length NET expressed in MDCK cells at 10 uM after 120 mins by scintillation counting relative to control; type: cell-based
Sequence of Sodium-dependent noradrenaline transporter (Homo sapiens) (P23975 whole entry): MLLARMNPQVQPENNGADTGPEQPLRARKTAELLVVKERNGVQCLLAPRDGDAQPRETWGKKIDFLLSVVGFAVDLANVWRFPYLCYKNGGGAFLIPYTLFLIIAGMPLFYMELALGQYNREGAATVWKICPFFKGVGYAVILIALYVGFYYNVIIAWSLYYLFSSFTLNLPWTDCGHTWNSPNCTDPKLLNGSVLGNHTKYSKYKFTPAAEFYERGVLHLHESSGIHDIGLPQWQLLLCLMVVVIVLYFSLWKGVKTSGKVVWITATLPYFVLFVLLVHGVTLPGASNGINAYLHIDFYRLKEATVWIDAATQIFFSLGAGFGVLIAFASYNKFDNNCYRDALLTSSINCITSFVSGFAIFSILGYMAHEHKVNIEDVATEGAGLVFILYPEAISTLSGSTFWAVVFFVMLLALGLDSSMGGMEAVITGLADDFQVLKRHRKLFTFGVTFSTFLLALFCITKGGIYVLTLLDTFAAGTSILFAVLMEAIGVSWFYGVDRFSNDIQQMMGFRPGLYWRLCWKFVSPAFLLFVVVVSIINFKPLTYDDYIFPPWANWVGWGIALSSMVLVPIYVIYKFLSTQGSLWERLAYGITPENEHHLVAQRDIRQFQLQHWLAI

[2] = target: Mu-type opioid receptor (Homo sapiens) (UniProt P35372); test: Displacement of [3H]DAMGO from recombinant human mu-type opioid receptor at 10 uM after 120 mins by scintillation counting relative to control
Sequence of Mu-type opioid receptor (Homo sapiens) (P35372 whole entry): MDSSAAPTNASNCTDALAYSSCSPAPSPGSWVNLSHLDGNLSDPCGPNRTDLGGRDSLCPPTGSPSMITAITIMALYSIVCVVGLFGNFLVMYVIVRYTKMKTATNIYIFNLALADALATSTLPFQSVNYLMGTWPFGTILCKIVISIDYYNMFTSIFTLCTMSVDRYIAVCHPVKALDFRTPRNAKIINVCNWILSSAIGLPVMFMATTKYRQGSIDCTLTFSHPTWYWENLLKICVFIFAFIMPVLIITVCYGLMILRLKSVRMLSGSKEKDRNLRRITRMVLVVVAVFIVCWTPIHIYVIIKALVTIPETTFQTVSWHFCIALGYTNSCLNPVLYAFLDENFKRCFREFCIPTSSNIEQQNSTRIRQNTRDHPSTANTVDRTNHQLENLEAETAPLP

[3] = Drug degradation in rat liver microsomes at 1 uM measured over 60 mins by LC-MS/MS analysis; type: ADME, Microsome; settings: read-out: Drug degradation
Method in brief: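 Human or rat liver microsomes (0.4 mg/mL protein final) in 0.1 M phosphate buffer pH 7.4 with 1 μM compound at 37°C. Reaction started with an NADPH-regenerating system plus MgCl2. Samples were quenched with ice-cold acetonitrile at time points over 60 min. Remaining parent was measured by LC-MS, and the first-order depletion rate constant came from an exponential decay fit.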

[4] = Drug degradation in human plasma at 1000 ng/ml measured over 240 mins by LC-MS/MS analysis; type: ADME, cell-free; settings: read-out: Drug degradation
Method in brief: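 Pooled human plasma (3 donors) or pooled male Sprague-Dawley rat plasma, thawed at 37°C. Spiked to a nominal 1000 ng/mL final (0.2% DMSO, 0.4% acetonitrile final) and incubated at 37°C. Aliquots were snap-frozen at time points over 4 h (n=3 per time point). Quantified by LC-MS against a same-species blank-plasma calibration with a leucine enkephalin internal standard.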

[5] = target: T1, Sodium- and chloride-dependent glycine transporter 1 (Homo sapiens, UniProt P48067); test: Inhibition of recombinant human GlyT1b expressed in Xenopus laevis oocytes assessed as reduction in channel current by two-electrode voltage clamp electrophysiology; type: cell-based
T1 sequence (P48067 whole entry): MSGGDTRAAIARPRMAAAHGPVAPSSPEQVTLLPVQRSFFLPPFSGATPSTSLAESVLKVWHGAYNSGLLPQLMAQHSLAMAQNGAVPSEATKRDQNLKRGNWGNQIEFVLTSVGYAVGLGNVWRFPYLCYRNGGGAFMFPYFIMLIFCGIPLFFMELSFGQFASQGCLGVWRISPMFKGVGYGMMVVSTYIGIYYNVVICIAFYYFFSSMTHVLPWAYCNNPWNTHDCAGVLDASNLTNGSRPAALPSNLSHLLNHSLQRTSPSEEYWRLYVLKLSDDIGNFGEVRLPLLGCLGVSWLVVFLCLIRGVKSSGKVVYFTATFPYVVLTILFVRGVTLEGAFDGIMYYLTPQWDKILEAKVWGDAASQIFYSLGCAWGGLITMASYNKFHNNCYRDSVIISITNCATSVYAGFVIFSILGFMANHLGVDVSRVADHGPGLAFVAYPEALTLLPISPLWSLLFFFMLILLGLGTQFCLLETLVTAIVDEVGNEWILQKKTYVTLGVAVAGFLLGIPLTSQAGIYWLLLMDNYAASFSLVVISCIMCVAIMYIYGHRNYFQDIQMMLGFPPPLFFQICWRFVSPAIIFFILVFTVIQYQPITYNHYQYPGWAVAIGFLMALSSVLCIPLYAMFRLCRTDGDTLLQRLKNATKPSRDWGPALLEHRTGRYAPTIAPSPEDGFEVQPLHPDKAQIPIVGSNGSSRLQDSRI

[6] = target: T2, Sodium- and chloride-dependent glycine transporter 2 (Homo sapiens, UniProt Q9Y345); test: Inhibition of recombinant human GlyT2a expressed in Xenopus laevis oocytes assessed as reduction in channel current by two-electrode voltage clamp electrophysiology; type: cell-based
T2 sequence (Q9Y345 whole entry): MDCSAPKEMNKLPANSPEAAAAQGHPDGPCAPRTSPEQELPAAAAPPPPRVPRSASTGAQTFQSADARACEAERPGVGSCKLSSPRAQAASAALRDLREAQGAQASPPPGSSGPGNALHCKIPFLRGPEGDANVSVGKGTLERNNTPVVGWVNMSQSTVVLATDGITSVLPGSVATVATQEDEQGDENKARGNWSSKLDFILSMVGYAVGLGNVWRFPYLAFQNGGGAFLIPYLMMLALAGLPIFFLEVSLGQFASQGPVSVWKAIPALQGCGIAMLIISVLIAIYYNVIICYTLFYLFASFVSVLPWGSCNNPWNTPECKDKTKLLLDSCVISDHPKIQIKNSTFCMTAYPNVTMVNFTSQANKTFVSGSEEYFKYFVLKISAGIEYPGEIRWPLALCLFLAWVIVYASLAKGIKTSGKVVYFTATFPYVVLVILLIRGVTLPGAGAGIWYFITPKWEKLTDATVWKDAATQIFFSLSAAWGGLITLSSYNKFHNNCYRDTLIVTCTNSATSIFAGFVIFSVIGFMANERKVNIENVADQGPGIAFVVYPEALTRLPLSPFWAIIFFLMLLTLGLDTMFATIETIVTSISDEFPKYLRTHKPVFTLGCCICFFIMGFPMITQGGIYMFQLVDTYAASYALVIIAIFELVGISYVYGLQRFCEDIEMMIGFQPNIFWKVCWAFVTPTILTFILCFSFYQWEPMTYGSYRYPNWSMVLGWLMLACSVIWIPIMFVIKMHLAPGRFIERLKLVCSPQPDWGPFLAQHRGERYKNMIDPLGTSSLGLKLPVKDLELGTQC

[7] = target: T3, Sodium- and chloride-dependent glycine transporter 2 (Homo sapiens) (UniProt Q9Y345); test: Inhibition of recombinant human GlyT2a expressed in Xenopus laevis oocytes assessed as reduction in channel current by two-electrode voltage clamp electrophysiology relative to control; type: cell-based
T3 sequence (whole entry): T2 sequence (Q9Y345 whole entry)

[8] = target: Cannabinoid receptor 1 (Homo sapiens) (UniProt P21554); test: Antagonist activity at human CB1 receptor
Sequence of Cannabinoid receptor 1 (Homo sapiens) (P21554 whole entry): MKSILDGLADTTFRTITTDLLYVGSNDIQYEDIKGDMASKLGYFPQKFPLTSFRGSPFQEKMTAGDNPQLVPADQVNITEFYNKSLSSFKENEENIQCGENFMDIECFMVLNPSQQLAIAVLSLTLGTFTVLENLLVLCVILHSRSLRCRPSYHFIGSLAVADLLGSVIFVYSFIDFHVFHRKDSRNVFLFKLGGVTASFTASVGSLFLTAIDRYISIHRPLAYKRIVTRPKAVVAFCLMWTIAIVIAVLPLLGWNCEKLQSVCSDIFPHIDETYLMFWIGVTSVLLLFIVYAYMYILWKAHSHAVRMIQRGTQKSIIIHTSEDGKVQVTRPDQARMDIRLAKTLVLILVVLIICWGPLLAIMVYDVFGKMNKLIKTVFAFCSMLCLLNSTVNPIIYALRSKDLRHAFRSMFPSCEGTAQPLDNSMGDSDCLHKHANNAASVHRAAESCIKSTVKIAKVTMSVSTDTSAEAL

[9] = target: Cannabinoid receptor 2 (Homo sapiens) (UniProt P34972); test: Agonist activity at human CB2 receptor
Sequence of Cannabinoid receptor 2 (Homo sapiens) (P34972 whole entry): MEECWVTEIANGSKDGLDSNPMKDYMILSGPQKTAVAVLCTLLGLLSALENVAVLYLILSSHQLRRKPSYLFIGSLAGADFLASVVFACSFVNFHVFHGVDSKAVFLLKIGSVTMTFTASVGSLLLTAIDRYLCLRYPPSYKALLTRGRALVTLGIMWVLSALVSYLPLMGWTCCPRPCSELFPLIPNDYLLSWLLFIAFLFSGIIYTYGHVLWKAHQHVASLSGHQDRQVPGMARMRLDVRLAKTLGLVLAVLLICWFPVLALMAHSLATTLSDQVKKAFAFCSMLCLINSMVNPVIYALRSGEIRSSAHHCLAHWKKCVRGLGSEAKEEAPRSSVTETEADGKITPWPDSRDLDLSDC

[10] = Half life in Sprague-Dawley rat plasma at 27.5 mg/kg, ip by UPLC analysis; type: ADME, organism-based
Method in brief: (§1)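 Male Sprague-Dawley rats (250–306 g) got one ip dose of a suspension (10% v/v DMSO, 1% solutol HS-15 in 50 mM PBS, pH 7.4). Terminal cardiac-puncture heparinised plasma and whole brain were sampled over 24 h, n=3 rats per time point. Samples were extracted by protein precipitation and read by UPLC-MS/MS in positive ESI MRM with a diazepam internal standard. Parameters are non-compartmental; the time-averaged B/P comes from AUC0-24h.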

[11] = AUC (0 to 24 hrs) in Sprague-Dawley rat plasma at 27.5 mg/kg, ip by UPLC analysis; type: ADME, organism-based; set-up: dose 27.5 mg/kg, time < 24 hr, route intraperitoneal; settings: in vivo; method in brief: as §1
[12] = Time averaged ratio of drug uptake in Sprague-Dawley rat brain to plasma at 27.5 mg/kg, ip after 24 hrs by UPLC analysis; type: ADME, organism-based; settings: read-out: BPR; method in brief: as §1
[13] = target: Sodium channel protein type 1 subunit alpha (Homo sapiens) (UniProt P35498); test: Inhibition of human NaV1.1 expressed in HEK293 cells at 1 uM; type: cell-based
[14] = target: Sodium channel protein type 5 subunit alpha (Homo sapiens, UniProt Q14524); test: Inhibition of human NaV1.5 expressed in HEK293 cells at 1 uM; type: cell-based; settings: hek293, 1 µM
Sequence of Sodium channel protein type 5 subunit alpha (Q14524 whole entry): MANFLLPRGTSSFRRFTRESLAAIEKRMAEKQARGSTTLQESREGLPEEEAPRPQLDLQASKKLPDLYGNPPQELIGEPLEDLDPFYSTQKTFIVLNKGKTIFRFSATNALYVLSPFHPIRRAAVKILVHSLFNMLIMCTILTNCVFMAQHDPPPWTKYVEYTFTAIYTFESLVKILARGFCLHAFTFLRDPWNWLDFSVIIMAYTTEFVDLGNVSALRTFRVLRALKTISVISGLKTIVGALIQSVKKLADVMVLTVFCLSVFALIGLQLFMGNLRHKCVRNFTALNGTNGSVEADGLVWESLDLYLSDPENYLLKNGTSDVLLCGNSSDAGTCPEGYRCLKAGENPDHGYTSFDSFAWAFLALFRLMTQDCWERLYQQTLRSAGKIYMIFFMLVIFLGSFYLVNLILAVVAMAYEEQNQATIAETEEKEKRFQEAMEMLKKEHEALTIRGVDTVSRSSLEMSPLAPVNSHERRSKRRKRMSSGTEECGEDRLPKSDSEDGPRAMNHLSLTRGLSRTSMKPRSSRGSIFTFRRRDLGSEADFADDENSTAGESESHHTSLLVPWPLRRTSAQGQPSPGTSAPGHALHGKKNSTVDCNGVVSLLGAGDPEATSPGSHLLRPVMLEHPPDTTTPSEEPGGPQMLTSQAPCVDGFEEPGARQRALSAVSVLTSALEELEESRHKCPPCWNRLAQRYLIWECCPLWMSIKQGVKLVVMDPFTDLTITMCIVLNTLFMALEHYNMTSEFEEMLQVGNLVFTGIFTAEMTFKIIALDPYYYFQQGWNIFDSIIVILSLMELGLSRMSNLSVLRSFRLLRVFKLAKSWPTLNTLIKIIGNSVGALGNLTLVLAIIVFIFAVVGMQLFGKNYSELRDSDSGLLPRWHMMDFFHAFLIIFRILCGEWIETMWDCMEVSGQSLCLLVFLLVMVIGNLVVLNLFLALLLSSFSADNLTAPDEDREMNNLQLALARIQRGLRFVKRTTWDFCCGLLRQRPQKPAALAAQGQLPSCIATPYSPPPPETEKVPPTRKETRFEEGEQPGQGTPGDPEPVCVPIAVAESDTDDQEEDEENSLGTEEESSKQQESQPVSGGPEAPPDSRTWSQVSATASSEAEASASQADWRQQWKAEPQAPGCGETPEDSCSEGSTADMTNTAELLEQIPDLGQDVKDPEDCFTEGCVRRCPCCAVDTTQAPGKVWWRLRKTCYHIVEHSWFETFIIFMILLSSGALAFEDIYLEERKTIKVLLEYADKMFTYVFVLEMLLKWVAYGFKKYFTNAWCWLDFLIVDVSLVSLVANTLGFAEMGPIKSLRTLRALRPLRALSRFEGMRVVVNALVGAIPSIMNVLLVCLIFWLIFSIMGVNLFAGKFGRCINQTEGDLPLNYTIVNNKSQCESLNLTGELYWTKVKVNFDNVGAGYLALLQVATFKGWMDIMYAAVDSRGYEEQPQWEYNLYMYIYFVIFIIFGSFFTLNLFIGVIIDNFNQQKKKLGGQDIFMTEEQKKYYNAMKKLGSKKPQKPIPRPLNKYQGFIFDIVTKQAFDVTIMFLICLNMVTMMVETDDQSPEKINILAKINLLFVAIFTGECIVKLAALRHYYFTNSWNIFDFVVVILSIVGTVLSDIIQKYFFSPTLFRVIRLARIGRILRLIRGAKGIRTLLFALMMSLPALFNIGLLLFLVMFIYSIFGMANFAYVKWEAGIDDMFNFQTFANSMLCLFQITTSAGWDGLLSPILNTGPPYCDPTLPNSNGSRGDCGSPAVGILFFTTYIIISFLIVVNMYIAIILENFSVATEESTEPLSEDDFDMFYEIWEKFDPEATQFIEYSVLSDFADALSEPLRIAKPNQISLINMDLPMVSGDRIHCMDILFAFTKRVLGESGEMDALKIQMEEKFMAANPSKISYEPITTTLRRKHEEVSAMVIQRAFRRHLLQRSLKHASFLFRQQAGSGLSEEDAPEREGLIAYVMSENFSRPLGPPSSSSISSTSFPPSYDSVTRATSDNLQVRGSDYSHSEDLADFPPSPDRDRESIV

inhibition [1]: > 50% | inhibition [2]: > 50% | metabolised at 1 h, 1 µM [3]: < 15% | metabolised at 4 h, 1000 ng/ml [4]: < 15% | IC50 [5]: > 3000 nM | IC50 [6]: 48.3 nM | Imax [7]: 91% | inhibition [8]: inactive | Activity [9]: inactive | half-life [10]: 10 h | AUC [11]: 122.473 µg·h/mL | Kp at 24 h [12]: 0.31 | inhibition [13]: inactive
SMILES: CCCCCCCC/C=C\CCCCCCCC(=O)N[C@H](CCCCN)C(=O)O.Cl
inhibition (INH) [14]: Not Active
